pEC50, pIC50: −log10 of the molar value.

Assay [1] addresses T1, G-protein coupled receptor homolog US28 (Human cytomegalovirus (strain AD169) (HHV-5) (Human herpesvirus 5), UniProt P69332).
T1 sequence (P69332 whole entry): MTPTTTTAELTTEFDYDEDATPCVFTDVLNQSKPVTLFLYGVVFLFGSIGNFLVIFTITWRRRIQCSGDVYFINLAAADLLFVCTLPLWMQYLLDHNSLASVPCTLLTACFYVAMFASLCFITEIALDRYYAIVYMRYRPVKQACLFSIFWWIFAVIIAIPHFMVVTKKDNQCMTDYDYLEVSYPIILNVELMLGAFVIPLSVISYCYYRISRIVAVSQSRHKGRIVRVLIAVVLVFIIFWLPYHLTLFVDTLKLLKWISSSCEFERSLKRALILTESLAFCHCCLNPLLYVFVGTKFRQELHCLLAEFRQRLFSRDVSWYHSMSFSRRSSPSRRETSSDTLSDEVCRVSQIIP
The experiment in a line: Inhibitory concentration against chemokine receptor US28 expressed in COS-7 cells using [125I]-CCL5. Format: cell-based, Human betaherpesvirus 5. A digest of the protocol:
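Whole US28-transfected COS-7 cells, 48 h post-transfection, incubated 3 h at 4 °C with 0.3 nM [125I]CCL5 in 50 mM Hepes pH 7.4, 1 mM CaCl2, 5 mM MgCl2, 0.5% BSA ± varying compound concentrations. Four washes at 4 °C with buffer plus 0.5 M NaCl; nonspecific binding with 0.1 μM unlabeled CCL5. IC50 as mean, interval from ≥3 experiments unless noted.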

The target in assay [2] is T1, G-protein coupled receptor homolog US28. The experiment in a line: Effective concentration against US28-mediated inositol phosphate production in COS-7 cells. It counts as functional, cell-based. A digest of the protocol: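 COS-7 cells transiently transfected (DEAE-dextran, 2 μg DNA per million cells, pcDEF3-US28); 24 h post-transfection labeled overnight with 2 μCi/ml myo-[2-3H]inositol in inositol-free medium. After 10 min wash, 2 h incubation in DMEM with 25 mM HEPES pH 7.4 and 20 mM LiCl ± varying compound concentrations; stopped with cold 10 mM formic acid, [3H]inositol phosphates isolated by anion exchange, scintillation counted. EC50 as mean, interval from ≥3 experiments.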

The pIC50 is the IC50 on a negative log10 scale, so that one unit is a factor of ten. `OC1(c2ccc(Cl)cc2)CCN(CCCCc2ccccc2)CC1`: the pIC50 in assay [1] is 4.83.

As a reminder, the pEC50 is the negative decadic logarithm of the EC50, by convention in mol/L. High values mean a small EC50, low ones a large EC50. Take `COc1ccc(C2(O)CCN(CCCC(C#N)(c3ccccc3)c3ccccc3)CC2)cc1`: the pIC50 in assay [1] is 4.14. This molecule also had a pEC50 in assay [2] of 4.54.

As for `N#CC(CCCN1CCC(O)(c2ccccc2)CC1)(c1ccccc1)c1ccccc1`, the pIC50 in assay [1] is 4.45. In assay [2], the pEC50 was 4.55.

In assay [1], `N#CC(CCCN1CCN(c2ccc(Cl)cc2)CC1)(c1ccccc1)c1ccccc1` gave a negative-log IC50 (pIC50) of less than 4.00. The molecule further showed a pEC50 in assay [2] of less than 4.00.

As to `OC1(c2ccc(Cl)cc2)CCN(CCCOc2ccccc2)CC1`, the pIC50 in assay [1] was 4.21.

Regarding `Cc1ccc(C2(O)CCN(CCCC(C#N)(c3ccccc3)c3ccccc3)CC2)cc1`, the pIC50 in assay [1] is 4.22.

In the case of `N#CC(CCCN1CCC(O)(c2ccc(Br)cc2)CC1)(c1ccccc1)c1ccccc1`, the negative-log IC50 (pIC50) in assay [1] was 4.71.

In the case of `N#CC(CCCN1CCC(O)CC1)(c1ccccc1)c1ccccc1`, the pIC50 in assay [1] was less than 4.00. Moreover, the pEC50 in assay [2] is less than 4.00.

In turn, `COc1ccc(C(CCCN2CCC(O)(c3ccc(Cl)cc3)CC2)c2ccccc2)cc1` (configuration not stated) showed a pIC50 in assay [1] of 4.81.

The molecule `CCOC(=O)C1CCN(CCCC(C#N)(c2ccccc2)c2ccccc2)CC1` showed a pIC50 in assay [1] of 4.46. The molecule also had a pEC50 in assay [2] of less than 4.00.

As to `N#CC(CCCN1CCC(O)(c2ccc(Cl)c(Cl)c2)CC1)(c1ccccc1)c1ccccc1`, in assay [1], the pIC50 is 4.42.

`OC1(c2ccc(Cl)cc2)CCN(CCCC(c2ccccc2)c2ccc(Cl)c(Cl)c2)CC1` (configuration not stated) showed a pIC50 in assay [1] of 4.80.

As to `N#CC(CCCN1CCC(C(=O)O)CC1)(c1ccccc1)c1ccccc1`, the pIC50 in assay [1] was less than 4.00. For the same molecule, in assay [2], the negative-log EC50 (pEC50) is less than 4.00.

On to `N#CC1(c2ccccc2)CCN(CCCC(C#N)(c2ccccc2)c2ccccc2)CC1`, for which the pIC50 in assay [1] was less than 4.00. This molecule showed a pEC50 in assay [2] of less than 4.00.

In turn, `N#CC(CCCN1CCC(c2ccc(Cl)cc2)CC1)(c1ccccc1)c1ccccc1` gave a negative logarithm of the EC50 (pEC50) in assay [2] of 4.86.

Turning to `Cc1ccccc1C(CCCN1CCC(O)(c2ccc(Cl)cc2)CC1)c1ccccc1` (configuration not stated), the pIC50 in assay [1] is 5.26. In assay [2], this molecule gave a pEC50 of 5.01.

Molecule `OC1(c2ccc(Cl)cc2)CCN(CCCC(c2ccccc2)c2ccc(Cl)cc2)CC1` (configuration not stated) showed a pIC50 in assay [1] of 4.77.

`N#CC(CCCN1CCC(O)(Cc2ccccc2)CC1)(c1ccccc1)c1ccccc1`: the negative-log IC50 (pIC50) in assay [1] is 4.20.

The molecule `OC1(c2ccc(Cl)cc2)CCN(CCCC(c2ccccc2)c2ccccc2)CC1` showed a pIC50 in assay [1] of 5.19. Moreover, the pEC50 in assay [2] is 5.38.

The molecule `N#CC(CCCN1CCC(C(N)=O)CC1)(c1ccccc1)c1ccccc1` showed a pIC50 in assay [1] of less than 4.00. In assay [2], the pEC50 was less than 4.00.

`OC1(c2ccc(Cl)cc2)CCN(CCCC(c2ccc(Cl)cc2)c2ccc(-c3ccccc3)cc2)CC1` (configuration not stated): the pIC50 in assay [1] was less than 4.00. Further, the pEC50 in assay [2] is less than 4.00.

In turn, `N#CC(CCCN1CCC(=C(c2ccccc2)c2ccccc2)CC1)(c1ccccc1)c1ccccc1` showed a pIC50 in assay [1] of less than 4.00. In assay [2], this molecule showed a pEC50 of less than 4.00.

Consider `O=C(CCCN1CCC(O)(c2ccc(Cl)cc2)CC1)c1ccccc1`, for which the pIC50 in assay [1] is less than 4.00.

The molecule `C[N+]1(CCCC(C#N)(c2ccccc2)c2ccccc2)CCC(O)(c2ccc(Cl)cc2)CC1` (configuration not stated) had a pIC50 in assay [1] of less than 4.00. Also, the pEC50 in assay [2] is less than 4.00.

`Cc1ccc(C(CCCN2CCC(O)(c3ccc(Cl)cc3)CC2)c2ccccc2)cc1` (configuration not stated) showed a pIC50 in assay [1] of 4.51. The same molecule showed a pEC50 in assay [2] of 4.94.

`N#CC(CCCN1CC=C(c2ccc(Cl)cc2)CC1)(c1ccccc1)c1ccccc1` showed a pIC50 in assay [1] of less than 4.00. For the same molecule, the pEC50 in assay [2] is less than 4.00.

Regarding `N#CC(CCCN1CCC(O)(c2ccc(Cl)c(C(F)(F)F)c2)CC1)(c1ccccc1)c1ccccc1`, in assay [1], the pIC50 is 4.34.

Take `OC(CCCN1CCC(O)(c2ccc(Cl)cc2)CC1)c1ccccc1` (configuration not stated): the pIC50 in assay [1] was less than 4.00. The molecule further gave a pEC50 in assay [2] of less than 4.00.

`CC1(O)CCN(CCCC(C#N)(c2ccccc2)c2ccccc2)CC1` gave a pIC50 in assay [1] of less than 4.00. This molecule showed a pEC50 in assay [2] of less than 4.00.

Molecule `OC1(c2ccc(Cl)cc2)CCN(CCCC(c2ccc(Cl)cc2)c2ccc(Cl)cc2)CC1` showed a pIC50 in assay [1] of 4.76.

In turn, `Cc1cccc(C(CCCN2CCC(O)(c3ccc(Cl)cc3)CC2)c2ccccc2)c1` (configuration not stated) had a pIC50 in assay [1] of 4.94.

Take `CCCCC1(O)CCN(CCCC(C#N)(c2ccccc2)c2ccccc2)CC1`: the pIC50 in assay [1] is less than 4.00. In assay [2], this molecule gave a pEC50 of less than 4.00.

On to `N#CC(CCCN1CCC(O)(c2ccc(Cl)cc2)CC1)(c1ccccc1)c1ccccc1` [BERLEX COMPOUND], for which, in assay [1], the pIC50 is 5.03. In assay [2], this molecule gave a pEC50 of 5.49.

The values are drawn from ChEMBL document CHEMBL1141116, “Synthesis and structure-activity relationship of the first nonpeptidergic inverse agonists for the human cytomegalovirus encoded chemokine receptor US28” (J Med Chem, 2005).
